The subject of one assay is KB-HU. Kind of assay: Antiproliferative activity against human KB-HU cells overexpressing ribonucleotide reductase subunit 2 after 72 hrs by MTT assay. In kind it is functional, cell-based. In a few lines: (§1)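 MTT assay: cells in RPMI 1640 with 10% heat-inactivated FCS at 37 °C and 5% CO2 were seeded 24 h before treatment. They were exposed 72 h to compound at 0.01–100 μM, with DMSO as solvent.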

The next assay has as its system T98G. In words: Antiproliferative activity against human T98G cells after 72 hrs by MTT assay. In kind it is functional, cell-based. The procedure, abridged:
as §1
For orientation: Tetrazolium dyes change colour on reduction, which living cells bring about.

In assay [1] the target is T1, NAD-dependent protein deacetylase sirtuin-2 (Homo sapiens, UniProt Q8IXJ6).
T1 sequence (Q8IXJ6 whole entry): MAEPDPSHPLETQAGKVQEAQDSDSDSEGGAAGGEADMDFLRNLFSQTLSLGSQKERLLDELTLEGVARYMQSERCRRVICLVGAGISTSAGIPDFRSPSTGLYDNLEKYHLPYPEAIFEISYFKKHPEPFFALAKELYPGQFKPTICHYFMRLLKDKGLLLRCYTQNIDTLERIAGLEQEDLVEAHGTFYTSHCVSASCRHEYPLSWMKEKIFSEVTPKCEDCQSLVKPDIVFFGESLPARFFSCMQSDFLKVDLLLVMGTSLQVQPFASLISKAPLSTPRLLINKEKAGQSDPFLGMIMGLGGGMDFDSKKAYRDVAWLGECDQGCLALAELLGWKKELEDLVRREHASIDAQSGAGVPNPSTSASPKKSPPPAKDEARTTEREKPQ
Kind of assay: Inhibition of N-terminal His-tagged recombinant human SIRT-2 expressed in Escherichia coli using Fluor-de-Lys-SIRT1 as substrate after 15 mins by fluorescence assay.

Assay [2] concerns the target Polyamine deacetylase HDAC10 (Homo sapiens) (UniProt Q969S8). In words: Inhibition of C-terminal His-tagged recombinant human HDAC10 expressed in baculovirus infected insect Sf9 cells at 0.1 to 100 uM using Fluor-de-Lys-SIRT1 as substrate after 15 mins by fluorescence assay.
Assay [3] has as its target T2, NAD-dependent protein deacetylase sirtuin-2 (Homo sapiens) (UniProt Q8IXJ6).
T2 sequence (whole entry): T1 sequence (Q8IXJ6 whole entry)
In words: Inhibition of SIRT2 in human U373 cells assessed as increase of alpha-tubulin acetylation after 8 hrs by Western blotting method. It counts as cell-based. In general terms: A western blot detects proteins with antibodies after separation by electrophoresis.

Assay [4] deals with T2, NAD-dependent protein deacetylase sirtuin-2 (Homo sapiens). In words: Inhibition of SIRT2 in human Hs683 cells assessed as increase of alpha-tubulin acetylation after 8 hrs by Western blotting method. It counts as cell-based.
Assay [5] addresses T3, NAD-dependent protein deacetylase sirtuin-1 (Homo sapiens) (UniProt Q96EB6).
T3 sequence (whole entry): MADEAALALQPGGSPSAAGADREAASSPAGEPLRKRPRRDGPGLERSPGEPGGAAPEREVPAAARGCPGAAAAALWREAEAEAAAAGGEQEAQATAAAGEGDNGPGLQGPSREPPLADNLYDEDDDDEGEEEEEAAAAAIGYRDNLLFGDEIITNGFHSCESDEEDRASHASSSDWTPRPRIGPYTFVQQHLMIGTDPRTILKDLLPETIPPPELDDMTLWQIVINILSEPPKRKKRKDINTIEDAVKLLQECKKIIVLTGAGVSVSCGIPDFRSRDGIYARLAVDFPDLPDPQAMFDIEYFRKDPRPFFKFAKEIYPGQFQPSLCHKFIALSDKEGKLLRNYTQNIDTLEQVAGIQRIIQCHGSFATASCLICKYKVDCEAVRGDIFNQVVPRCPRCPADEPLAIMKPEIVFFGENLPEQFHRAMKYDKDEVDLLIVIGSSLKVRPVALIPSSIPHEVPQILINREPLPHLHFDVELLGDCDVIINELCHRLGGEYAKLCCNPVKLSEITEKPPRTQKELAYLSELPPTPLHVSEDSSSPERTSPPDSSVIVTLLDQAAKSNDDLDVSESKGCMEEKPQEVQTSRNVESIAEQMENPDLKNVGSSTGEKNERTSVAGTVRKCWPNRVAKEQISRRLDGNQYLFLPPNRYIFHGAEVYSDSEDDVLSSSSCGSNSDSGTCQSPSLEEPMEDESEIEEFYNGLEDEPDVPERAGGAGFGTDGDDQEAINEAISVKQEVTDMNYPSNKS
Kind of assay: Inhibition of SIRT1 in human U373 cells assessed as increase of histone H4 acetylation after 8 hrs by Western blotting method. It counts as cell-based.

For assay [6], the target named is T3, NAD-dependent protein deacetylase sirtuin-1 (Homo sapiens). Kind of assay: Inhibition of SIRT1 in human U373 cells assessed as increase of histone H3K56 acetylation at 10 to 25 after 8 to 24 hrs by Western blotting method. It counts as cell-based. The procedure, abridged:
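Cells treated with the compound, then histone H3K56 acetylation assessed by Western blot on histone extracts; histone H1 or Coomassie staining as loading control.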

The subject of another assay is U-373MG ATCC. Kind of assay: Antitumor activity against CM-Dil fluorescent dye labeled human U373 cells xenografted in zebrafish embryo at 5 to 10 uM preincubated with tumor for 30 to 36 hrs followed by tumor implantation in zebra fish yolk sac measured after 72 hrs by fluorescence microscopy. In kind it is functional, cell-based. The procedure, abridged: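 Cells were pretreated in vitro at 5 or 10 μM for 30 or 36 h and labeled with CM-DiI 2 h before injection. Then 100–200 cells were injected into the yolk sac of wild-type zebrafish 48 h post-fertilization, anesthetized in 0.02% tricaine. Embryos were kept 72 h at 28.5 °C in Danieau solution with 0.003% phenylthiourea, and fluorescence was quantified in eight fish per condition.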
Background: In xenograft studies the graft and the host belong to different species.

The next assay has as its system SW1573/2R120. In words: Antiproliferative activity against human SW1573/2R120 cells overexpressing ABCC1/LRP after 72 hrs by MTT assay. It counts as functional, cell-based. The procedure, abridged:
as §1

For assay [7], the target named is T3, NAD-dependent protein deacetylase sirtuin-1 (Homo sapiens). In words: Inhibition of SIRT1 in human Hs683 cells assessed as increase of histone H4 acetylation at 1 uM after 8 hrs by Western blotting method relative to control. In kind it is cell-based.
Assay [8] addresses T2, NAD-dependent protein deacetylase sirtuin-2 (Homo sapiens). Kind of assay: Inhibition of SIRT2 in human U373 cells assessed as increase of alpha-tubulin acetylation at 2.5 uM after 8 hrs by Western blotting method relative to control. It counts as cell-based.
The target is the same in assay [9]. Kind of assay: Inhibition of SIRT2 in human U373 cells assessed as increase of alpha-tubulin acetylation at 5 uM after 8 hrs by Western blotting method relative to control. In kind it is cell-based.
The target is the same in assay [10]. In words: Inhibition of SIRT2 in human U373 cells assessed as increase of alpha-tubulin acetylation at 10 uM after 8 hrs by Western blotting method relative to control. It counts as cell-based.
A short description of assay [11]: Potency index, ratio of EX-527 IC50 to test compound IC50 for human U373 cells. In kind it is functional, U-373MG ATCC.
The subject of a further assay is Hs 683. In words: Potency index, ratio of EX-527 IC50 to test compound IC50 for human Hs683 cells. It counts as functional.
The subject of another assay is A549. Kind of assay: Growth inhibition of human A549 cells after 48 hrs by SRB assay. It counts as functional. Conditions: A549, 48 h.
The test system of a further assay is HOP-62. In words: Growth inhibition of human HOP62 cells after 48 hrs by SRB assay. In kind it is functional. Conditions: HOP-62, 48 h.
A further assay concerns KM12. In words: Growth inhibition of human KM12 cells after 48 hrs by SRB assay. It counts as functional. Conditions: KM12, 48 h.
The next assay deals with OVCAR-3. In words: Growth inhibition of human OVCAR3 cells after 48 hrs by SRB assay. In kind it is functional. Conditions: OVCAR-3, 48 h.
In another assay the test system is A498. Kind of assay: Growth inhibition of human A498 cells after 48 hrs by SRB assay. In kind it is functional. The note with it: A498, 48 h.
In another assay the test system is RXF 393. Kind of assay: Growth inhibition of human RXF393 cells after 48 hrs by SRB assay. In kind it is functional. Conditions: RXF 393, 48 h.

pIC50: −log10 of the molar value. Activity calls are given as the source filed them. No cut-off for these calls is given here.

By pIC50 is commonly meant the IC50 on a negative log10 scale, so that one unit is a factor of ten. In general, GI50 refers to the concentration at which growth is held to half of that of the control.

Sequence of Polyamine deacetylase HDAC10 (Homo sapiens) (Q969S8 whole entry): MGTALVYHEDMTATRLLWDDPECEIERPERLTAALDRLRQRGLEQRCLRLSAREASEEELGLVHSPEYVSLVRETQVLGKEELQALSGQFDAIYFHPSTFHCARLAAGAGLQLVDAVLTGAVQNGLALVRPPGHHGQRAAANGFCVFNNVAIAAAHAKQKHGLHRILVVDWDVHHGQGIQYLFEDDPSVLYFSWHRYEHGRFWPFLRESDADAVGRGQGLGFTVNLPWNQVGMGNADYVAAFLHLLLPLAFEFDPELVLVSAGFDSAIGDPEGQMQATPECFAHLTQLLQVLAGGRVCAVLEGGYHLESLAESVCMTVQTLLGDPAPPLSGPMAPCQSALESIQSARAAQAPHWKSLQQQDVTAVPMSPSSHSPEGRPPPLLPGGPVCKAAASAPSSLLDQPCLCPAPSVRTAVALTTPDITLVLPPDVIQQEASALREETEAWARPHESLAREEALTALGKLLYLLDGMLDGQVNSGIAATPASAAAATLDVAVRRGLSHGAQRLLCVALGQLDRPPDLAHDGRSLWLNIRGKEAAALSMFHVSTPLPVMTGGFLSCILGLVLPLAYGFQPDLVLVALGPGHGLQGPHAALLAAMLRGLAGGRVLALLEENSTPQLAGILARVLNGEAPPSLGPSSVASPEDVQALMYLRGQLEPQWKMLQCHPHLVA

As to `CC(C)(C)OC(=O)Nc1ccc2c(c1)C(NC(=O)Nc1cccc(C#N)c1)CC(C)(C)O2` (configuration not stated), the result with KB-HU, in the assay on U-373MG ATCC and with SW1573/2R120 was Active. Also, the pIC50 in the assay on T98G is 4.85; in [1], 5.38. Also, in [2], the inhibition entry was “inactive”. Also, the inhibition result in assay [3], in assay [4] and in assay [5] was “Dose-dependent effect” in each case. Moreover, the inhibition entry in [6] was “Active”. For the same molecule, the fold change (FC) turned out to be 1.3 in [7], 1.4 in assay [8], 5.9 in [9] and 8.6 in assay [10]. In addition, the “Ratio IC50” value (in assay [11]; in the assay with Hs 683) was 20 each time. For the same molecule, the GI50 is 2.75 µM in the assay on A549; 5.01 µM in the assay on HOP-62; 4.07 µM in the assay with KM12; 2.29 µM with OVCAR-3; 7.08 µM with A498; 6.17 µM with RXF 393.
